IC50 data for 13 compounds are collected here from ChEMBL document CHEMBL4371030, “Synthesis and antitumor activity of biotinylated camptothecin derivatives as potent cytotoxic agents” (Bioorg Med Chem Lett, 2019).

Molecules are shown by their SMILES.

Common to all, as to assay type: functional, cell-based
One test deals with SW480. Description: Cytotoxicity against human SW480 cells after 48 hrs by MTT assay. Particulars: SW480, 48 h. The procedure, abridged: (§1)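 MTT viability read-out on a human tumour panel: HL-60 leukaemia, SMMC-7721 hepatoma, A-549 lung, MCF-7 breast and SW480 colon carcinoma. Camptothecin and cisplatin were run alongside as positive controls. Potency is reported as the half-maximal inhibitory concentration (IC50) in μmol L-1.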
Background: Tetrazolium dyes change colour on reduction, which living cells bring about.

A further test deals with SMMC-7721. Kind of test: Cytotoxicity against human SMMC7721 cells after 48 hrs by MTT assay. The following applies: SMMC-7721, 48 h. The procedure, abridged:
as §1

Another test relates to MCF7. Kind of test: Cytotoxicity against human MCF7 cells after 48 hrs by MTT assay. The following applies: MCF7, 48 h. The procedure, abridged:
as §1

For the next test, the system named is A549. Description: Cytotoxicity against human A549 cells after 48 hrs by MTT assay. Particulars: A549, 48 h. The method in brief: as §1
A further test deals with HL-60. Description: Cytotoxicity against human HL60 cells after 48 hrs by MTT assay. Particulars: HL-60, 48 h. The method in brief:
as §1

One may read the IC50 as the concentration that gives 50% inhibition. Lower therefore signals greater potency in that assay. Regarding `CC[C@@]1(OC(=O)CCCCCNC(=O)CCCC[C@@H]2SC[C@@H]3NC(=O)N[C@@H]32)C(=O)OCc2c1cc1n(c2=O)Cc2cc3ccccc3nc2-1`, the IC50 in the test with SW480 was > 40 µM; in the test on SMMC-7721, 15.3 µM; with MCF7 it was 21.5 µM; in the test with A549, 19.9 µM; with HL-60, 6.57 µM.

`CC[C@@]1(OC(=O)CCCC[C@@H]2SC[C@@H]3NC(=O)N[C@@H]32)C(=O)OCc2c1cc1n(c2=O)Cc2cc3ccccc3nc2-1`: the IC50 amounted to 12.5 µM with SW480; 7.69 µM with SMMC-7721; 18.2 µM in the test on MCF7; 3.47 µM in the test with A549; 2.3 µM in the test on HL-60.

Turning to `CCc1c2c(nc3ccccc13)-c1cc3c(c(=O)n1C2)COC(=O)[C@@]3(CC)OC(=O)CCCC[C@@H]1SC[C@@H]2NC(=O)N[C@@H]21`, the IC50 with SW480 amounted to 8.73 µM; in the test with SMMC-7721, 3.28 µM; with MCF7, 4.26 µM; in the test on A549 it was 1.14 µM; in the test with HL-60, 1.81 µM.

Consider `CC[C@@]1(OCc2cn(CCOCCOCCOCCOCCOCCNC(=O)CCCC[C@@H]3SC[C@@H]4NC(=O)N[C@@H]43)nn2)C(=O)OCc2c1cc1n(c2=O)Cc2cc3ccccc3nc2-1`, for which the IC50 with SW480, with SMMC-7721, in the test with MCF7, in the test with A549 and in the test with HL-60 was > 40 µM each time.

In the case of `CC[C@@]1(O)C(=O)OCc2c1cc1n(c2=O)Cc2cc3cc(OC(=O)CCCC[C@@H]4SC[C@@H]5NC(=O)N[C@@H]54)ccc3nc2-1`, the IC50 stood at 0.55 µM in the test on SW480; 3.32 µM with SMMC-7721; 2.3 µM in the test on MCF7; 1.23 µM in the test on A549; 3.19 µM in the test with HL-60.

For `CCc1c2c(nc3ccc(OC(=O)CCCC[C@@H]4SC[C@@H]5NC(=O)N[C@@H]54)cc13)-c1cc3c(c(=O)n1C2)COC(=O)[C@]3(O)CC`, the IC50 came out at 0.13 µM in the test on SW480; 1.55 µM in the test with SMMC-7721; 0.8 µM in the test with MCF7; 0.52 µM with A549; 3.31 µM with HL-60.

Turning to `CC[C@@]1(O)C(=O)OCc2c1cc1n(c2=O)Cc2cc3cc(OC(=O)CCCCCNC(=O)CCCC[C@@H]4SC[C@@H]5NC(=O)N[C@@H]54)ccc3nc2-1`, the IC50 in the test with SW480 worked out at 0.45 µM; with SMMC-7721, 1.85 µM; with MCF7, 0.34 µM; in the test with A549 it was 0.75 µM; in the test on HL-60 it was 1.14 µM.

Turning to `CCc1c2c(nc3ccccc13)-c1cc3c(c(=O)n1C2)COC(=O)[C@@]3(CC)OC(=O)CCCCCNC(=O)CCCC[C@@H]1SC[C@@H]2NC(=O)N[C@@H]21`, the IC50 came to 16.2 µM in the test on SW480; 12.2 µM in the test on SMMC-7721; 1.94 µM in the test on MCF7; 3.08 µM in the test on A549; 0.84 µM with HL-60.

For the compound `CCc1c2c(nc3ccc(OC(=O)CCCCCNC(=O)CCCC[C@@H]4SC[C@@H]5NC(=O)N[C@@H]54)cc13)-c1cc3c(c(=O)n1C2)COC(=O)[C@]3(O)CC`, the IC50 came out at 1.48 µM in the test on SW480; 1.14 µM in the test with SMMC-7721; 0.4 µM with MCF7; 0.23 µM with A549; 0.76 µM with HL-60.

For the compound `CC[C@@]1(OCc2cn(CCOCCOCCNC(=O)CCCC[C@@H]3SC[C@@H]4NC(=O)N[C@@H]43)nn2)C(=O)OCc2c1cc1n(c2=O)Cc2cc3ccccc3nc2-1`, the IC50 in the test on SW480 turned out to be 6.05 µM; with SMMC-7721, 4.77 µM; in the test with MCF7, 3.47 µM; with A549 it was 3.63 µM; in the test on HL-60, 0.72 µM.

Turning to `CCc1c2c(nc3ccccc13)-c1cc3c(c(=O)n1C2)COC(=O)[C@@]3(CC)OCc1cn(CCOCCOCCOCCOCCOCCNC(=O)CCCC[C@@H]2SC[C@@H]3NC(=O)N[C@@H]32)nn1`, the IC50 in the test with SW480 turned out to be 0.57 µM; in the test on SMMC-7721, 4.1 µM; in the test on MCF7 it was 9.21 µM; in the test on A549, 5.18 µM; with HL-60, 4.77 µM.

With `CCc1c2c(nc3ccccc13)-c1cc3c(c(=O)n1C2)COC(=O)[C@@]3(CC)OCc1cn(CCOCCOCCNC(=O)CCCC[C@@H]2SC[C@@H]3NC(=O)N[C@@H]32)nn1`, the IC50 in the test on SW480, in the test on SMMC-7721, with MCF7, in the test with A549 and in the test with HL-60 was > 40 µM in each case.

With `CC[C@@]1(O)C(=O)OCc2c1cc1n(c2=O)Cc2cc3ccccc3nc2-1` [CAMPTOTHECIN], the IC50 is 0.29 µM with SW480, 0.45 µM in the test on SMMC-7721 and < 0.064 µM with HL-60.
